{"source": "ChEMBL document CHEMBL3272061", "about": "“Experiments of synthesis of dl-camptothecin. 4. Synthesis and antileukemic activity of dl-camptothecin analogues” (J Med Chem, 1976)", "key": {"[1]": {"test_system": "L1210", "assay": "Antileukemic activity against mouse L1210 cells allografted in BDF1 mouse assessed as increase in life span of host at 5.56 umol/kg, ip relative to control", "assay_type": "functional", "outline": "(§1)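 BDF1 mice, 5 weeks old, were inoculated ip with 5×10^5 L1210 cells; test groups had 4 males and 4 females, controls 5 males and 5 females. A single ip dose was given on the day after inoculation, as a suspension in vehicle for the insoluble compounds. Read-out was increase in life span over controls, with survivors past 30 days counted as 30 days.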"}, "[2]": {"test_system": "L1210", "assay": "Antileukemic activity against mouse L1210 cells allografted in BDF1 mouse assessed as host survival at 65.8 umol/kg, ip after 30 days", "assay_type": "functional, organism-based", "outline": "(§2)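 BDF1 mice, 5 weeks old, were inoculated ip with 5×10^5 L1210 cells in 0.1 ml saline. Test groups were 4 male and 4 female mice; controls were 5 male and 5 female. Insoluble compounds were suspended in vehicle. Dosing was ip, either once on the day after inoculation or daily for 5 days. Read-out was increase in life span over controls. Mice alive beyond 30 days were counted as 30 days and scored as survivors.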"}, "[3]": {"test_system": "L1210", "assay": "Antileukemic activity against mouse L1210 cells allografted in BDF1 mouse assessed as host survival at 132 umol/kg, ip after 30 days", "assay_type": "functional, organism-based", "outline": "as §2"}, "[4]": {"test_system": "L1210", "assay": "Antileukemic activity against mouse L1210 cells allografted in BDF1 mouse assessed as host survival at 5.56 umol/kg, ip after 30 days", "assay_type": "functional, organism-based", "outline": "as §2"}, "[5]": {"test_system": "L1210", "assay": "Antileukemic activity against mouse L1210 cells allografted in BDF1 mouse assessed as increase in life span of host at 26.3 umol/kg, ip relative to control", "assay_type": "functional", "outline": "as §1"}, "[6]": {"test_system": "L1210", "assay": "Antileukemic activity against mouse L1210 cells allografted in BDF1 mouse assessed as increase in life span of host at 65.8 umol/kg, ip relative to control", "assay_type": "functional", "outline": "as §1"}, "[7]": {"test_system": "L1210", "assay": "Antileukemic activity against mouse L1210 cells allografted in BDF1 mouse assessed as increase in life span of host at 132 umol/kg, ip relative to control", "assay_type": "functional", "outline": "as §2"}, "[8]": {"test_system": "L1210", "assay": "Antileukemic activity against mouse L1210 cells allografted in BDF1 mouse assessed as increase in life span of host at 27.8 umol/kg, ip relative to control", "assay_type": "functional", "outline": "as §1"}, "[9]": {"assay": "Solubility of the compound", "assay_type": "physicochemical"}, "[10]": {"test_system": "L1210", "assay": "Antileukemic activity against mouse L1210 cells allografted in BDF1 mouse assessed as host survival at 45.7 umol/kg, ip after 30 days", "assay_type": "functional, organism-based", "outline": "as §2"}, "[11]": {"organism": "Mus musculus", "assay": "Toxicity in mouse L1210 cells allografted BDF1 mouse", "assay_type": "organism-based"}, "[12]": {"test_system": "L1210", "assay": "Antileukemic activity against mouse L1210 cells allografted in BDF1 mouse assessed as increase in life span of host at 45.7 umol/kg, ip relative to control", "assay_type": "functional", "outline": "as §1"}, "[13]": {"test_system": "L1210", "assay": "Antileukemic activity against mouse L1210 cells allografted in BDF1 mouse assessed as increase in life span of host at 61 umol/kg, ip relative to control", "assay_type": "functional", "outline": "as §1"}, "[14]": {"test_system": "L1210", "assay": "Antileukemic activity against mouse L1210 cells allografted in BDF1 mouse assessed as host survival at 61 umol/kg, ip after 30 days", "assay_type": "functional, organism-based", "outline": "as §2"}, "[15]": {"test_system": "L1210", "assay": "Antileukemic activity against mouse L1210 cells allografted in BDF1 mouse assessed as increase in life span of host at 24.4 umol/kg, ip relative to control", "assay_type": "functional", "outline": "as §1"}, "[16]": {"test_system": "L1210", "assay": "Antileukemic activity against mouse L1210 cells allografted in BDF1 mouse assessed as increase in life span of host at 65.1 umol/kg, ip relative to control", "assay_type": "functional", "outline": "as §1"}, "[17]": {"test_system": "L1210", "assay": "Antileukemic activity against mouse L1210 cells allografted in BDF1 mouse assessed as host survival at 130 umol/kg, ip after 30 days", "assay_type": "functional, organism-based", "outline": "(§3)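 BDF1 mice, 5 weeks old; test groups four males + four females, controls five + five. 5×10^5 L1210 cells in 0.1 ml saline given ip. Compound, suspended in suspending vehicle (sodium salt dissolved), injected ip once on the day after inoculation. Survival followed to 30 days; mice surviving beyond 30 days counted as 30 days and scored as survivor fraction; activity as increased life span over controls.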"}, "[18]": {"test_system": "L1210", "assay": "Antileukemic activity against mouse L1210 cells allografted in BDF1 mouse assessed as host survival at 65.1 umol/kg, ip after 30 days", "assay_type": "functional, organism-based", "outline": "as §3"}, "[19]": {"test_system": "L1210", "assay": "Antileukemic activity against mouse L1210 cells allografted in BDF1 mouse assessed as increase in life span of host at 26 umol/kg, ip relative to control", "assay_type": "functional", "outline": "as §1"}, "[20]": {"test_system": "L1210", "assay": "Antileukemic activity against mouse L1210 cells allografted in BDF1 mouse assessed as increase in life span of host at 130 umol/kg, ip relative to control", "assay_type": "functional", "outline": "as §2"}, "[21]": {"test_system": "L1210", "assay": "Antileukemic activity against mouse L1210 cells allografted in BDF1 mouse assessed as host survival at 26 umol/kg, ip after 30 days", "assay_type": "functional, organism-based", "outline": "as §3"}, "[22]": {"test_system": "L1210", "assay": "Antileukemic activity against mouse L1210 cells allografted in BDF1 mouse assessed as host survival at 12.5 umol/kg, po qd for 5 days measured after 30 days", "assay_type": "functional, organism-based"}, "[23]": {"test_system": "L1210", "assay": "Antileukemic activity against mouse L1210 cells allografted in BDF1 mouse assessed as host survival at 25 umol/kg, po qd for 4 days measured after 30 days", "assay_type": "functional, organism-based"}, "[24]": {"test_system": "L1210", "assay": "Antileukemic activity against mouse L1210 cells allografted in BDF1 mouse assessed as host survival at 5 umol/kg, ip qd for 5 days measured after 30 days", "assay_type": "functional, organism-based", "outline": "as §2"}, "[25]": {"test_system": "L1210", "assay": "Antileukemic activity against mouse L1210 cells allografted in BDF1 mouse assessed as host survival at 5 umol/kg, po qd for 5 days measured after 30 days", "assay_type": "functional, organism-based"}, "[26]": {"test_system": "L1210", "assay": "Antileukemic activity against mouse L1210 cells allografted in BDF1 mouse assessed as host survival at 1 umol/kg, ip qd for 5 days measured after 30 days", "assay_type": "functional, organism-based", "outline": "as §2"}, "[27]": {"test_system": "L1210", "assay": "Antileukemic activity against mouse L1210 cells allografted in BDF1 mouse assessed as host survival at 25 umol/kg, sc qd for 5 days measured after 30 days", "assay_type": "functional, organism-based"}, "[28]": {"test_system": "L1210", "assay": "Antileukemic activity against mouse L1210 cells allografted in BDF1 mouse assessed as host survival at 12.5 umol/kg, ip qd for 5 days measured after 30 days", "assay_type": "functional, organism-based", "outline": "as §2"}, "[29]": {"test_system": "L1210", "assay": "Antileukemic activity against mouse L1210 cells allografted in BDF1 mouse assessed as host survival at 5 umol/kg, sc qd for 5 days measured after 30 days", "assay_type": "functional, organism-based"}, "[30]": {"test_system": "L1210", "assay": "Antileukemic activity against mouse L1210 cells allografted in BDF1 mouse assessed as host survival at 1 umol/kg, sc qd for 5 days measured after 30 days", "assay_type": "functional, organism-based"}}, "note": "Activity calls are given as the source filed them. The calls are words filed in the database; no cut-off is given here."}
{"smiles": "CCC1(O)C(=O)OCc2c1cc1n(c2=O)CC2Cc3ccccc3N(C=O)C12", "note": "(mixture of isomers)", "values": [{"measurement": "ILS at 5.56 µmol/kg", "setting": "[1]", "result": 34, "unit": "%"}, {"measurement": "Activity", "setting": "[2]", "result": "inactive"}, {"measurement": "Activity", "setting": "[3]", "result": "inactive"}, {"measurement": "Activity", "setting": "[4]", "result": "inactive"}, {"measurement": "ILS at 26.3 µmol/kg", "setting": "[5]", "result": -6, "unit": "%"}, {"measurement": "ILS at 65.8 µmol/kg", "setting": "[6]", "result": -9, "unit": "%"}, {"measurement": "ILS at 132 µmol/kg", "setting": "[7]", "result": -3, "unit": "%"}, {"measurement": "ILS at 27.8 µmol/kg", "setting": "[8]", "result": "> 244", "unit": "%"}, {"measurement": "solubility", "setting": "[9]", "result": "Insoluble"}]}
{"smiles": "O=C1OCc2c(cc3n(c2=O)Cc2cc4ccccc4nc2-3)C1(O)Cc1ccccc1", "note": "(racemic)", "values": [{"measurement": "Activity", "setting": "[10]", "result": "inactive"}, {"measurement": "Activity", "setting": "[11]", "result": "Toxic"}, {"measurement": "ILS at 45.7 µmol/kg", "setting": "[12]", "result": 12, "unit": "%"}, {"measurement": "ILS at 61 µmol/kg", "setting": "[13]", "result": -34, "unit": "%"}, {"measurement": "solubility", "setting": "[9]", "result": "Insoluble"}, {"measurement": "Activity", "setting": "[14]", "result": "inactive"}, {"measurement": "ILS at 24.4 µmol/kg", "setting": "[15]", "result": "> 171", "unit": "%"}]}
{"smiles": "C=CCC1(CC=C)C(=O)OCc2c1cc1n(c2=O)Cc2cc3ccccc3nc2-1", "values": [{"measurement": "ILS at 65.1 µmol/kg", "setting": "[16]", "result": 5, "unit": "%"}, {"measurement": "Activity", "setting": "[17]", "result": "inactive"}, {"measurement": "Activity", "setting": "[4]", "result": "inactive"}, {"measurement": "Activity", "setting": "[18]", "result": "inactive"}, {"measurement": "ILS at 26 µmol/kg", "setting": "[19]", "result": -8, "unit": "%"}, {"measurement": "ILS at 130 µmol/kg", "setting": "[20]", "result": 1, "unit": "%"}, {"measurement": "solubility", "setting": "[9]", "result": "Insoluble"}, {"measurement": "Activity", "setting": "[21]", "result": "inactive"}]}
{"smiles": "C=CCC1(O)C(=O)OCc2c1cc1n(c2=O)Cc2cc3ccccc3nc2-1", "note": "(stereo not drawn)", "values": [{"measurement": "Activity", "setting": "[22]", "result": "inactive"}, {"measurement": "Activity", "setting": "[23]", "result": "inactive"}, {"measurement": "Activity", "setting": "[24]", "result": "inactive"}, {"measurement": "Activity", "setting": "[25]", "result": "inactive"}, {"measurement": "Activity", "setting": "[26]", "result": "inactive"}, {"measurement": "Activity", "setting": "[27]", "result": "inactive"}, {"measurement": "Activity", "setting": "[28]", "result": "inactive"}, {"measurement": "Activity", "setting": "[29]", "result": "inactive"}, {"measurement": "Activity", "setting": "[30]", "result": "inactive"}]}
